Laboratory results taken from BindingDB's records for doi:10.1021/jm201131n (Academia Sinica, 2011).

Assays:
[1] = target: T1, Glutathione S-transferase A2 (Homo sapiens, UniProt P09210); assay: Inhibition of human GSTA2 using GSH as substrate after 3 mins by spectrophotometry
T1 sequence (P09210 whole entry): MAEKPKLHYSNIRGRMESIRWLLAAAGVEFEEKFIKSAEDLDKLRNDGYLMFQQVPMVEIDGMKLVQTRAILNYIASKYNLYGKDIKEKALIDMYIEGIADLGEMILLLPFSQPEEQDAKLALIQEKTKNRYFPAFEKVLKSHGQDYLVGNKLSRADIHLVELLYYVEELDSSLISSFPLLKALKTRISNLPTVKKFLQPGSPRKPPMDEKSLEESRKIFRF
How it was run: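 Human GST enzyme preincubated with inhibitor (0–200 μM) in 100 mM potassium phosphate pH 6.5 at 37 °C (GSTM1 at 32 ng). Reaction started with GSH (final 2 mM) and followed at 340 nm for 3 min. IC50 by nonlinear regression, mean ± SEM, n = 3. Percent inhibition at 100 μM is not corrected for glutathione conjugate formation.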

[2] = target: Glutathione S-transferase P (Homo sapiens, UniProt P09211); assay: Inhibition of human GSTP1-1 using GSH as substrate after 3 mins by spectrophotometry
Chain of Glutathione S-transferase P (P09211 whole entry): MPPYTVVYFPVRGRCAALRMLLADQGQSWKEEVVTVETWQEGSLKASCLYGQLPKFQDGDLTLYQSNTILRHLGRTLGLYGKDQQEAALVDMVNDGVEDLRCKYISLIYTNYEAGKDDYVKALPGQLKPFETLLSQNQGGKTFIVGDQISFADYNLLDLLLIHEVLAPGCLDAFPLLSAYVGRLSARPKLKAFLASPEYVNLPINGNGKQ

SMILES | IC50 [1] [µM] | IC50 [2] [µM]
CO[C@]1(C)O[C@H]2[C@H](O)C(C=O)CC(=O)[C@@H]2O[C@@]1(C)OC (stereo partly specified) | > 100 | –
CO[C@H]1CC(COC(C)=O)C(=O)C(=O)[C@H]1O (stereo partly specified) | > 100 | > 100
CC(=O)OCC1CC(O)[C@H](O)C(=O)C1=O (stereo partly specified) | > 100 | > 100
CC(=O)OCC1C[C@@H](O)[C@H](O)C(=O)C1=O (stereo partly specified) | > 100 | > 100
CO[C@@H]1CC(COC(C)=O)C(=O)C(=O)[C@H]1O (stereo partly specified) | > 100 | > 100
CC(=O)OCC1C[C@H](O)[C@H](O)C(=O)C1=O (stereo partly specified) | > 100 | > 100
